This note sets out measurements from ChEMBL document CHEMBL4325889, “Natural products hybrids: 3,5,4'-Trimethoxystilbene-5,6,7-trimethoxyflavone chimeric analogs as potential cytotoxic agents against diverse human cancer cells” (Eur J Med Chem, 2019).

Holding throughout (type): functional
One assay concerns IGROV-1. As to the kind of experiment: Growth inhibition of human IGROV1 cells at 10 uM after 48 hrs by SRB assay relative to control. Conditions: IGROV-1, 48 h, read-out: GI. The essentials:
(§1)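 Screened at the National Cancer Institute by the standard NCI protocol using the sulforhodamine B assay, which measures cellular protein. Single dose of 10 µM. Result is percent growth inhibition; values above 100% mean cell number fell below the initial population. Values are the average of duplicates.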
(In general: Sulforhodamine B stains cellular protein and so reports cell mass.)

The subject of another assay is HL-60(TB). Put plainly: Growth inhibition of human HL-60(TB) cells at 10 uM after 48 hrs by SRB assay relative to control. Conditions: HL-60, 48 h, read-out: GI. In a few lines:
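Run at NCI under its standard single-dose protocol against a leukemia cell panel. Cells were exposed to 10 µM; growth was read by sulforhodamine B staining of cellular protein and expressed as % growth inhibition versus untreated control. Values above 100% mean the cell population fell below the starting count (cytocidal). Each value is the average of duplicates.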

A further assay relates to HOP-92. As to the kind of experiment: Growth inhibition of human HOP92 cells at 10 uM after 48 hrs by SRB assay relative to control. Particulars: HOP-92, 48 h, read-out: GI. In a few lines:
as §1

Another assay relates to HCT-116. Put plainly: Growth inhibition of human HCT116 cells at 10 uM after 48 hrs by SRB assay relative to control. Particulars: HCT-116, 48 h, read-out: GI. The essentials: as §1
The subject of another assay is OVCAR-5. As to the kind of experiment: Growth inhibition of human OVCAR5 cells at 10 uM after 48 hrs by SRB assay relative to control. Conditions: OVCAR-5, 48 h, read-out: GI. The essentials: as §1
Another assay concerns U-251. As to the kind of experiment: Growth inhibition of human U251 cells at 10 uM after 48 hrs by SRB assay relative to control. Conditions: U-251, 48 h, read-out: GI. In a few lines: (§2)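 NCI screen against its human cancer cell line panel by the standard NCI protocol, SRB protein stain. Single dose of 10 μM. Percent growth inhibition versus control; values above 100% mean the cell population fell below the starting number. Each value is the mean of duplicates.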

For another assay, the system named is PC-3. As to the kind of experiment: Growth inhibition of human PC3 cells at 10 uM after 48 hrs by SRB assay relative to control. Particulars: PC-3, 48 h, read-out: GI. The essentials: as §1
For the next assay, the system named is SF-539. As to the kind of experiment: Growth inhibition of human SF539 cells at 10 uM after 48 hrs by SRB assay relative to control. Particulars: SF-539, 48 h, read-out: GI. In a few lines: as §1
For a further assay, the system named is NCI/ADR-RES. Put plainly: Growth inhibition of human NCI/ADR-RES cells at 10 uM after 48 hrs by SRB assay relative to control. Particulars: read-out: GI. The essentials: as §1
The subject of the next assay is HT-29. As to the kind of experiment: Growth inhibition of human HT-29 cells at 10 uM after 48 hrs by SRB assay relative to control. Conditions: HT-29, 48 h, read-out: GI. The essentials: as §1
In another assay the test system is NCI-H322M. As to the kind of experiment: Growth inhibition of human NCI-H322M cells at 10 uM after 48 hrs by SRB assay relative to control. Conditions: read-out: GI. In a few lines: as §1
For another assay, the system named is COLO 205. Put plainly: Growth inhibition of human COLO205 cells at 10 uM after 48 hrs by SRB assay relative to control. Particulars: COLO 205, 48 h, read-out: GI. The essentials: as §1
In a further assay the test system is SF-295. As to the kind of experiment: Growth inhibition of human SF295 cells at 10 uM after 48 hrs by SRB assay relative to control. Conditions: SF-295, 48 h, read-out: GI. The essentials: as §1
For the next assay, the system named is CAKI-1. Put plainly: Growth inhibition of human Caki1 cells at 10 uM after 48 hrs by SRB assay relative to control. Particulars: CAKI-1, 48 h, read-out: GI. In a few lines: as §1
The test system of a further assay is SK-MEL-2. As to the kind of experiment: Growth inhibition of human SK-MEL-2 cells at 10 uM after 48 hrs by SRB assay relative to control. Particulars: SK-MEL-2, 48 h, read-out: GI. In a few lines: as §1
A further assay deals with LOX IMVI. As to the kind of experiment: Growth inhibition of human LOXIMVI cells at 10 uM after 48 hrs by SRB assay relative to control. Particulars: read-out: GI. The essentials:
as §1

In a further assay the test system is BT-549. As to the kind of experiment: Growth inhibition of human BT549 cells at 10 uM after 48 hrs by SRB assay relative to control. Particulars: BT-549, 48 h, read-out: GI. In a few lines:
as §1

Another assay has as its system UO-31. Put plainly: Growth inhibition of human UO31 cells at 10 uM after 48 hrs by SRB assay relative to control. Particulars: UO-31, 48 h, read-out: GI. In a few lines:
as §2

For the next assay, the system named is SF-268. Put plainly: Growth inhibition of human SF268 cells at 10 uM after 48 hrs by SRB assay relative to control. Conditions: SF-268, 48 h, read-out: GI. The essentials:
as §1

Consider `COc1cccc(NC(=O)c2cccc(-c3cc(=O)c4c(O)c(OC)c(OC)cc4o3)c2)c1`, for which the inhibition of growth at 10 µM in the assay with IGROV-1 was determined as 12%; with HL-60(TB) it was 17.5%; in the assay on HOP-92 it was 33.6%; in the assay on HCT-116, 30.7%; in the assay on OVCAR-5 it was 8.5%; in the assay on U-251, 23.9%. Moreover, the inhibition of growth at 10 µM with PC-3 stood at 39.3%; with SF-539, 20.7%; with NCI/ADR-RES, 25.8%; with HT-29, 15.6%; with NCI-H322M, 12.9%; with COLO 205 it was 24.3%. The inhibition of growth at 10 µM in the assay with SF-295 was determined as 17.6%; in the assay with CAKI-1, 32.4%; in the assay on SK-MEL-2 it was 2.64%; in the assay with LOX IMVI, 36.8%; in the assay with BT-549 it was 30.5%; in the assay on UO-31, 41.7%. For the same molecule, in the assay on SF-268, the inhibition of growth at 10 µM was 22.9%.

Take `COc1ccc(NC(=O)c2cccc(-c3cc(=O)c4c(OC)c(OC)c(OC)cc4o3)c2)cc1`: the inhibition of growth at 10 µM in the assay with IGROV-1 turned out to be 38.7%; with HL-60(TB), 21.2%; in the assay with HOP-92 it was 52.7%; in the assay on HCT-116, 36.6%; in the assay with OVCAR-5 it was 16.8%; with U-251, 13.9%. Further, the inhibition of growth at 10 µM worked out at 38.8% with PC-3; 27.7% with SF-539; 47.2% in the assay on NCI/ADR-RES; 32.9% with HT-29; 24.5% in the assay on NCI-H322M; 30.6% in the assay with COLO 205. In addition, the inhibition of growth at 10 µM worked out at 33.6% in the assay with SF-295; 63.7% with CAKI-1; 15.3% in the assay on SK-MEL-2; 75.4% with LOX IMVI; 53.1% in the assay on BT-549; 56.1% in the assay on UO-31. Also, in the assay with SF-268, the inhibition of growth at 10 µM is 27.9%.

Regarding `COc1cc2oc(-c3cccc(C(=O)Nc4ccccc4)c3)cc(=O)c2c(OC)c1OC`, the inhibition of growth at 10 µM with IGROV-1 is 19.4%; in the assay on HL-60(TB) it was 12.7%; in the assay with HOP-92, 29.2%; in the assay on HCT-116 it was 18.3%; in the assay on OVCAR-5 it was 16.2%; in the assay with U-251 it was 9.89%. Also, the inhibition of growth at 10 µM in the assay with PC-3 turned out to be 29%; in the assay on SF-539 it was 19.8%; in the assay on NCI/ADR-RES it was 18.2%; in the assay on HT-29, 11.5%; in the assay with NCI-H322M, 17.7%; in the assay with COLO 205, 2.76%. Moreover, the inhibition of growth at 10 µM came out at 4.34% with SF-295; 4.59% in the assay on CAKI-1; 15.4% in the assay with SK-MEL-2; 33% in the assay with LOX IMVI; 24.2% in the assay on BT-549; 35.6% in the assay with UO-31. Moreover, in the assay on SF-268, the inhibition of growth at 10 µM worked out at 16.7%.

Regarding `COc1cc2oc(-c3cccc(C(=O)Nc4ccc5c(c4)OCO5)c3)cc(=O)c2c(OC)c1OC`, the inhibition of growth at 10 µM in the assay on IGROV-1 is 39.8%; in the assay on HL-60(TB), 30.3%; in the assay with HOP-92, 21.9%; with HCT-116 it was 27.3%; with OVCAR-5, 16.4%; with U-251, 9.36%. For the same molecule, the inhibition of growth at 10 µM came out at 26.5% in the assay with PC-3; 14.7% in the assay with SF-539; 35.1% with NCI/ADR-RES; 17.2% in the assay on HT-29; 22.6% with NCI-H322M; 24.4% with COLO 205. The inhibition of growth at 10 µM with SF-295 was 2.37%; in the assay with CAKI-1 it was 27.9%; with SK-MEL-2, -2.38%; in the assay with LOX IMVI, 81.5%; in the assay with BT-549, 42.4%; in the assay with UO-31, 41%. Besides, the inhibition of growth at 10 µM in the assay with SF-268 was 12.5%.

Regarding `COc1ccc(NC(=O)c2cccc(-c3cc(=O)c4c(O)c(OC)c(OC)cc4o3)c2)cc1`, the inhibition of growth at 10 µM in the assay on IGROV-1 was 4.86%; in the assay with HL-60(TB), -29.7%; in the assay with HOP-92, 76.4%; with HCT-116, 29.5%; in the assay on OVCAR-5, 2.51%; in the assay on U-251, 26.8%. Further, the inhibition of growth at 10 µM in the assay on PC-3 is 13.8%; in the assay on SF-539, 43.9%; in the assay with NCI/ADR-RES, 14.7%; with HT-29, 12.3%; in the assay on NCI-H322M, 0.54%; with COLO 205, 2.39%. Also, the inhibition of growth at 10 µM with SF-295 is -3.77%; with CAKI-1 it was 6.41%; in the assay on SK-MEL-2, 16.6%; in the assay with LOX IMVI, 20.2%; with BT-549 it was 69%; with UO-31, 6.6%. Also, the inhibition of growth at 10 µM in the assay on SF-268 amounted to 45.4%.

Consider `COc1cccc(NC(=O)c2cccc(-c3cc(=O)c4c(OC)c(OC)c(OC)cc4o3)c2)c1`, for which the inhibition of growth at 10 µM in the assay with IGROV-1 worked out at 46.7%; in the assay with HL-60(TB), 31.3%; in the assay with HOP-92, 58.1%; in the assay on HCT-116, 39.3%; in the assay with OVCAR-5, 9.93%; with U-251 it was 37.9%. The inhibition of growth at 10 µM with PC-3 is 42.9%; with SF-539, 22.5%; with NCI/ADR-RES, 35.2%; with HT-29, 49.2%; with NCI-H322M, 19.9%; with COLO 205, 31.7%. Further, the inhibition of growth at 10 µM with SF-295 was found to be 29.2%; in the assay on CAKI-1, 25.3%; in the assay with SK-MEL-2, 24.3%; in the assay with LOX IMVI, 50.1%; in the assay on BT-549, 45.8%; with UO-31, 68.4%. Moreover, the inhibition of growth at 10 µM in the assay with SF-268 came out at 36.9%.

`COc1cc2oc(-c3cccc(NC(=O)c4ccccc4)c3)cc(=O)c2c(OC)c1OC`: the inhibition of growth at 10 µM in the assay on IGROV-1 was 21.6%; in the assay on HL-60(TB) it was 39.5%; with HOP-92, 52.4%; with HCT-116 it was 32.3%; in the assay with OVCAR-5 it was -0.09%; in the assay on U-251, 16.3%. Also, the inhibition of growth at 10 µM in the assay on PC-3 worked out at 46.9%; in the assay with SF-539, 32.2%; in the assay on NCI/ADR-RES it was 25.5%; in the assay on HT-29 it was 22.9%; in the assay with NCI-H322M it was 16.2%; in the assay with COLO 205 it was 15.6%. Besides, the inhibition of growth at 10 µM in the assay with SF-295 amounted to 22.2%; with CAKI-1, 12.8%; in the assay on SK-MEL-2, 23.2%; in the assay on LOX IMVI it was 38.3%; with BT-549, 25.9%; in the assay with UO-31, 49%. Moreover, in the assay on SF-268, the inhibition of growth at 10 µM was 27.7%.
